Laboratory results: ChEMBL document CHEMBL1833924, “HLE-inhibitory alkaloids with a polyketide skeleton from the marine-derived fungus Coniothyrium cereale” (J Nat Prod, 2011)
Active and inactive are the calls of the source. No cut-off for these calls is given here.

What was measured:
[1] = biological target: T1, Neutrophil elastase (Homo sapiens, UniProt P08246); assay: Inhibition of human leukocyte elastase using MeOSuc-Ala-Ala-Pro-Val-para-nitroanilide chromogenic substrate after 10 mins spectrophotometrically
T1 sequence (P08246 whole entry): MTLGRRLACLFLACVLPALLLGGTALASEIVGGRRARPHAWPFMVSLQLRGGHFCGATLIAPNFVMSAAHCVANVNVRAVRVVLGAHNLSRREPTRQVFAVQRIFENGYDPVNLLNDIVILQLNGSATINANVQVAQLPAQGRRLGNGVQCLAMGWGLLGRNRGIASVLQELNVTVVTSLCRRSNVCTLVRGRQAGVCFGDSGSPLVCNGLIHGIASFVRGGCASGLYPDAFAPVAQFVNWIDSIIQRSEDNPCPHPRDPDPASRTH
Method in brief: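 Human leukocyte elastase enzyme inhibition assay; IC50 (μM) determined and reported as mean ± spread.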

[2] = test system: L929; assay: Cytotoxicity against mouse L929 cells after 5 days by MTT assay; format: cell-based; details: L929, 120 h
Method in brief: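 MTT viability assay run on mouse fibroblast cells; result expressed as IC50 (μM).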

[3] = test system: Mycolicibacterium phlei; assay: Antibacterial activity against Mycobacterium phlei assessed as zone of inhibition at 20 ug/disk after 24 hrs by agar diffusion assay; format: functional; details: read-out: DIZ
Method in brief: (§1)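 Paper discs loaded at 20 μg/disk were placed on agar seeded with each bacterium (Mycobacterium phlei, Staphylococcus aureus or Escherichia coli). Read-out was the diameter of the inhibition zone, recorded in mm.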

[4] = test system: Staphylococcus aureus; assay: Antibacterial activity against Staphylococcus aureus assessed as zone of inhibition at 20 ug/disk after 24 hrs by agar diffusion assay; format: functional; details: read-out: DIZ; method in brief: as §1
[5] = test system: Escherichia coli; assay: Antibacterial activity against Escherichia coli assessed as zone of inhibition at 20 ug/disk after 24 hrs by agar diffusion assay; format: functional; details: read-out: DIZ; method in brief: as §1
[6] = Inhibition of bovine Chymotrypsin; set-up: species or system Bos taurus
[7] = Inhibition of bovine trypsin; set-up: species or system Bos taurus
[8] = biological target: Prothrombin (Homo sapiens, UniProt P00734); assay: Inhibition of human thrombin
[9] = biological target: T2, Papain (Carica papaya, UniProt P00784); assay: Inhibition of Carica papaya papain
T2 sequence (P00784 whole entry): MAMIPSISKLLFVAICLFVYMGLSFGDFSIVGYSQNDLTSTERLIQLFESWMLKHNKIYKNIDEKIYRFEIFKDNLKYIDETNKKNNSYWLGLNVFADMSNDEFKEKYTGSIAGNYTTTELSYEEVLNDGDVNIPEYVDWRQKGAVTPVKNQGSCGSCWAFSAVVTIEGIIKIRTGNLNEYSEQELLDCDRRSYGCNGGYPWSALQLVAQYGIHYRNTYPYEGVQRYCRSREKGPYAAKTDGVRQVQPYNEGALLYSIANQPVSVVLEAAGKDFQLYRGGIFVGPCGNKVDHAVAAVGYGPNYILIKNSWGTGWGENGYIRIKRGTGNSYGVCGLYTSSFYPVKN

[10] = Inhibition of porcine cholesterol esterase; set-up: species or system Sus scrofa
[11] = biological target: Acetylcholinesterase (Electrophorus electricus, UniProt O42275); assay: Inhibition of electric eel AChE
Chain of Acetylcholinesterase (O42275 whole entry): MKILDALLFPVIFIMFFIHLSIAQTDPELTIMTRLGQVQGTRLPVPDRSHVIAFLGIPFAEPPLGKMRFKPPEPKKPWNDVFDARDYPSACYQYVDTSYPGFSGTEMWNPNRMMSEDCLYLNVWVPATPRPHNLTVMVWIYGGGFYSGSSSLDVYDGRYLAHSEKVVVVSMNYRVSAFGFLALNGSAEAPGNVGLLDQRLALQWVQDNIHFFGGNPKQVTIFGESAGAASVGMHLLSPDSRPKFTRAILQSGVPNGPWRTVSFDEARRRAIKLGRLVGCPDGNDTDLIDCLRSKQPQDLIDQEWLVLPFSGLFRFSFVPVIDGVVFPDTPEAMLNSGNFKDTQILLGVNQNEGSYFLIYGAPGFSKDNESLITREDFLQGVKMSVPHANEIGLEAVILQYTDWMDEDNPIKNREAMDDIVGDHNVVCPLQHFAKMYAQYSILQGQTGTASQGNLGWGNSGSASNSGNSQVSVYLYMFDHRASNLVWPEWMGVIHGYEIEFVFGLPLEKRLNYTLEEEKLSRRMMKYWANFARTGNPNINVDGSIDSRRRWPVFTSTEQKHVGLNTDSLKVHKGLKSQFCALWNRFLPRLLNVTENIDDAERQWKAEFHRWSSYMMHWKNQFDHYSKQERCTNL

[12] = test system: L929; assay: Cytotoxicity against mouse L929 cells at 60 uL after 5 days by MTT assay; format: cell-based; details: l929, 120 h
[13] = test system: Mycolicibacterium phlei; assay: Antibacterial activity against Mycobacterium phlei at 20 uL after 24 hrs by agar diffusion assay; format: functional, organism-based
[14] = test system: Staphylococcus aureus; assay: Antibacterial activity against Staphylococcus aureus at 20 uL after 24 hrs by agar diffusion assay; format: functional, organism-based
[15] = test system: Escherichia coli; assay: Antibacterial activity against Escherichia coli at 20 ug/disk after 24 hrs by agar diffusion assay

| SMILES | IC50 [1] [µM] | IC50 [2] [µM] | zone of inhibition at 20 µg/disc [3] [mm] | zone of inhibition at 20 µg/disc [4] [mm] | zone of inhibition at 20 µg/disc [5] [mm] | IC50 [6] [µM] | IC50 [7] [µM] | IC50 [8] [µM] | IC50 [9] [µM] | IC50 [10] [µM] | IC50 [11] [µM] | Activity [12] | Activity [13] | Activity [14] | Activity [15] |
| --- | --- | --- | --- | --- | --- | --- | --- | --- | --- | --- | --- | --- | --- | --- | --- |
| Cc1cc(O)cc2c1C1=C(C(=O)C2=O)C(C)(C)[C@H](C)O1 | > 20 | 7.5 | 18 | 14 | 12 | > 50 | > 50 | > 50 | > 50 | > 50 | > 50 |  |  |  |  |
| C[C@@H]1OC2=C(C(=O)C(=N)c3c(O)c(O)cc(C=O)c32)C1(C)C | 3.01 |  |  |  |  | > 50 | > 50 | > 50 | > 50 | > 50 | > 50 | Non-toxic | inactive | inactive | inactive |
| Cc1cc(O)c2c3c(c(O)c4c(c13)O[C@@H](C)C4(C)C)NC2=O | 9.28 |  |  |  |  | > 50 | > 50 | > 50 | > 50 | > 50 | > 50 | Non-toxic | inactive | inactive | inactive |
